Experimental data gathered from unrelated publications.
Protocols differ between the studies behind these lines.
Observed: cell growth or viability

With `CONC(=O)c1cccc2c1cc(C)n2-c1nc2c(c(NCc3ccccc3)n1)CCCN2` the IC50 was 2.1 µM (ARP-1; 72 h).
For `O=C(CSc1nc2ccccc2s1)N/N=C/c1ccc(OCC(=O)Nc2cccc(Br)c2)cc1`, the IC50 was greater than 100 µM (Z-138; MTS; 72 h).
With `N#Cc1ccc(-c2cc(COc3cc(C(F)(F)F)nc4ccccc34)on2)cc1` the IC50 was 36.7 µM (Z-138; MTS; 72 h).
`CC(C)c1cccc(C(C)C)c1N=C1C(=O)N(Cc2ccc(Br)cc2)c2ccccc21` has an IC50 of 34.2 µM (B16; MTT; 48 h).
The IC50 of `COc1cc([C@@H]2c3cc4c(cc3[C@@H](O[C@@H]3O[C@@H]5CO[C@@H](C)O[C@H]5[C@H](O)[C@H]3O)[C@H]3COC(=O)[C@H]23)OCO4)cc(OC)c1O` is reported as 0.08 µM (Z-138; MTS; 72 h).
For `O=C1Nc2ccccc2C1=Nc1ccccc1I`, the IC50 was 7.38 µM (B16; MTT; 48 h).
With `CN1CCC(NC2CCc3[nH]c4c(C(N)=O)ccc(-c5ccccc5Cl)c4c3C2)CC1` (centres unmarked) the IC50 was 0.0347 µM (BXPC-3; 96 h).
The IC50 of `Cc1cc2c(C(N)=O)cccc2n1-c1nc2c(c(NCc3ccccc3)n1)CCCN2` is reported as 0.8 µM (BXPC-3; 72 h).
`O=c1cc(OCc2cc(-c3ccc(Cl)cc3Cl)no2)c2ccccc2o1` gave an IC50 of greater than 100 µM (Z-138; MTS; 72 h).
`Cc1ccc(CN2C(=O)C(=Nc3cccc(Cl)c3)c3ccccc32)cc1` gave an IC50 of 1.49 µM (B16; MTT; 48 h).
`c1ccc(-c2cc(CNc3cccc4cccnc34)on2)cc1` has an IC50 of 35.3 µM (Z-138; MTS; 72 h).
`Cc1nn(-c2ccc(S(=O)(=O)N3CCN(C)CC3)cc2)c2nn3nnnc3nc12` gave an IC50 of 0.08 µM (DLD-1; MTT).
`CC(C)c1cccc(C(C)C)c1N=C1C(=O)Nc2ccccc21` has an IC50 of 6.88 µM (B16; MTT; 48 h).
For `O=C(CSc1nc2ccccc2s1)N/N=C/c1ccc(OCC(=O)Nc2cccc([N+](=O)[O-])c2)cc1`, the IC50 was greater than 100 µM (Z-138; MTS; 72 h).
The IC50 of `N#Cc1ccc(-c2cc(CNc3cccc4cccnc34)on2)cc1` is reported as 10.8 µM (Z-138; MTS; 72 h).
With `O=C1C(=Nc2ccccc2I)c2ccccc2N1Cc1cccc(Cl)c1` the IC50 was 5.86 µM (B16; MTT; 48 h).
With `N/C(=N\O)c1ccc(-c2cc(CNc3cccc4cccnc34)on2)cc1` the IC50 was 2.1 µM (Z-138; MTS; 72 h).
The IC50 of `Cc1cc2c(C(=O)O)cccc2n1-c1nc2c(c(NCc3ccccc3)n1)CCCN2` is reported as 0.7 µM (BXPC-3; 72 h).
With `O=C1Nc2ccccc2C1=Nc1cccc(Cl)c1` the IC50 was greater than 100 µM (B16; MTT; 48 h).
For `Clc1ccc(-c2cc(CNc3cccc4cccnc34)on2)c(Cl)c1`, the IC50 was 27.9 µM (Z-138; MTS; 72 h).
